Test results: ChEMBL document CHEMBL5653623 (J Pharmacol Exp Ther, 2015)
Calls of active or inactive are those of the source. The calls are words filed in the database; no cut-off is given here.

Experiments:
[1] = molecular target: T1, Mitogen-activated protein kinase kinase kinase 5 (Homo sapiens, UniProt Q99683); experiment: Inhibition of MAP3K5 (unknown origin)
T1 sequence (Q99683 whole entry): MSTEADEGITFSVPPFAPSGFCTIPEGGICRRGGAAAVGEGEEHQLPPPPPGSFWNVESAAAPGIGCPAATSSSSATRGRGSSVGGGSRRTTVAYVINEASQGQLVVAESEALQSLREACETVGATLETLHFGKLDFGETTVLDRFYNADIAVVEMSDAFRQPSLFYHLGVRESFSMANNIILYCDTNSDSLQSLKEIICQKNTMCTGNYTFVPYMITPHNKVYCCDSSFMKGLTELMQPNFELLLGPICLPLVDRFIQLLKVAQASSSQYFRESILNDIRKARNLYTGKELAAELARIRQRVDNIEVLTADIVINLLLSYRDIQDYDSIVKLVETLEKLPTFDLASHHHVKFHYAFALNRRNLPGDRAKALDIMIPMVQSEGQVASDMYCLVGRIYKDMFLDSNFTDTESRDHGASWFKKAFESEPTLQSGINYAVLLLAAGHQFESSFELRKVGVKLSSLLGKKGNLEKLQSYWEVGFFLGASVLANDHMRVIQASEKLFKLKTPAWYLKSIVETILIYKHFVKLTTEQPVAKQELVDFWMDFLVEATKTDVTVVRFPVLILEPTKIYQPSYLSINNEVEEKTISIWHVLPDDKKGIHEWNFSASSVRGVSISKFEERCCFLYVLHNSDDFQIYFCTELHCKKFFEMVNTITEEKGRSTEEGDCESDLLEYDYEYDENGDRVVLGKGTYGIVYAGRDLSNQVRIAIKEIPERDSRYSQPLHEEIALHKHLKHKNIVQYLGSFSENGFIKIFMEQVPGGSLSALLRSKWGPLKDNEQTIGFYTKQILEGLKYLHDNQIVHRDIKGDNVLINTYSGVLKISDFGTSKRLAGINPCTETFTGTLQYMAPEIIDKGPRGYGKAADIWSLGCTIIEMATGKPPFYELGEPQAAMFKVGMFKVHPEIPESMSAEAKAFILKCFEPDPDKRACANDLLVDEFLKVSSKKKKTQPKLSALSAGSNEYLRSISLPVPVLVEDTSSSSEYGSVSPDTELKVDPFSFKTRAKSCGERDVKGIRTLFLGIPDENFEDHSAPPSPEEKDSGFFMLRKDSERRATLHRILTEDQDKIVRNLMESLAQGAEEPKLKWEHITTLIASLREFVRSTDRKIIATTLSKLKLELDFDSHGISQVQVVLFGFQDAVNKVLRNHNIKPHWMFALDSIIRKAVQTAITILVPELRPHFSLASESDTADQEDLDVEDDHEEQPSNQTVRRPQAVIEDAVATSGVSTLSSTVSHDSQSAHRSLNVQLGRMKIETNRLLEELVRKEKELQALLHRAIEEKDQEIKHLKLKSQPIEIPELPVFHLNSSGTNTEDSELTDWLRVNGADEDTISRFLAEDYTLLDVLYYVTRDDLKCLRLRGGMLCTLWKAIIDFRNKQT

[2] = molecular target: 5-hydroxytryptamine receptor 2B (Homo sapiens, UniProt P41595); experiment: Inhibition of serotonin 5-HT2B (unknown origin)
Summary of the method: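 Radioligand binding selectivity screen was run at 10 μM, mean of three determinations. Where inhibition exceeded 50%, full concentration-displacement curves were run in triplicate and IC50 was obtained by nonlinear least-squares regression.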

[3] = molecular target: Leucine-rich repeat serine/threonine-protein kinase 2 (Mus musculus) (UniProt Q5S006); experiment: In vivo inhibition of LRRK2 in C57Bl/6 mouse brain assessed as inhibition of pSer935 LRRK2 administered for 11 days and measured after 24 hrs by Western blotting analysis; assay type: functional, organism-based; conditions: dose 3-120 mg/kg, time 11.0 day
Summary of the method: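 Male C57Bl/6 mice, singly housed on a reversed light cycle. Fed drug diet targeted to 3, 10, 30, 60 or 120 mg/kg/day (assuming 3 g/day intake), or untreated diet, for 11 days. Killed 4, 8 or 24 h after dark-cycle onset, n = 5 per group. Cortex immunoblotted for pSer935/total LRRK2 and total LRRK2/GAPDH. Total LRRK2 detected with MJFF2 antibody.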

[4] = molecular target: Leucine-rich repeat serine/threonine-protein kinase 2 (Mus musculus) (UniProt Q5S006); experiment: In vivo inhibition of LRRK2 in C57Bl/6 mouse kidney assessed as total LRRK2 protein level at 10 to 120 mg/kg administered for 11 days and measured after 8 hrs by Western blotting analysis; assay type: functional, organism-based; conditions: dose 10-120 mg/kg, time 11.0 day
Summary of the method: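 Same 11-day in-diet design in male C57Bl/6 mice: 3-120 mg/kg/day or untreated diet, killed 4, 8 or 24 h after dark-cycle onset, n = 5 per group. Kidneys dissected for Western blot of pSer935 and total LRRK2, with total LRRK2 detected by MJFF-2 antibody.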

[5] = Unbound plasma concentration in C57Bl/6 mouse administered for 11 days; assay type: ADME, cell-free; conditions: 264 h, dose 3-100 mg/kg, time 11 day
Summary of the method: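 Male C57Bl/6 mice, singly housed on a reversed 12 h light cycle, were fed diet formulated to give 3, 10, 30, 60 or 120 mg/kg/day (assumes 3 g/day intake) or untreated diet for 11 days. Body weight and food intake were monitored. Spontaneous locomotion and rearing were recorded over 60 min. On day 11, mice were euthanized 4, 8 or 24 h after dark onset and plasma and brain drug levels measured; n = 5 per group.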

Mus musculus [6] = experiment: Effect on behavioral phenotype in 8 weeks old MitoPark mouse assessed as locomotor activity at 30 mg/kg/day administered for 3 weeks and measured after 60 mins by truScan photo beam activity system analysis; assay type: functional, organism-based
Summary of the method: (§1)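 MitoPark mice, 5 weeks old, were allocated by baseline 60-min LMA to untreated diet or diet targeting 30 mg/kg/day (reformulated every 3 weeks). Wild-type littermates received vehicle diet. Body weight and food intake were recorded weekly. 60-min LMA (distance, rearing) was run at 8, 11, 14 and 17 weeks of age.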

Mus musculus [7] = experiment: Effect on behavioral phenotype in 8 weeks old MitoPark mouse assessed as rearing behavior at 30 mg/kg/day administered for 3 weeks and measured after 60 mins; assay type: functional, organism-based; summary of the method: as §1
Mus musculus [8] = experiment: Effect on behavioral changes in 14 weeks old MitoPark mouse striatum assessed as dopamine level at 30 mg/kg/day by HPLC analysis; assay type: functional
Summary of the method: (§2)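 Striatum from MitoPark mice on diet targeting 30 mg/kg/day or vehicle diet (wild-type littermate controls) was homogenized by sonication in 0.1 M acid at 0.1 g/mL. Samples were held 60 min at 4 °C and centrifuged. Dopamine, DOPAC and HVA were measured by HPLC with electrochemical detection against a 3,4-DHBA internal standard and standard curves. Mean ± SEM.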

Mus musculus [9] = experiment: Effect on behavioral changes in 14 weeks old MitoPark mouse striatum assessed as DOPAC level at 30 mg/kg/day by HPLC analysis; assay type: functional; summary of the method: as §2

Leucine-rich repeat serine/threonine-protein kinase 2 (Mus musculus), sequence (Q5S006 whole entry): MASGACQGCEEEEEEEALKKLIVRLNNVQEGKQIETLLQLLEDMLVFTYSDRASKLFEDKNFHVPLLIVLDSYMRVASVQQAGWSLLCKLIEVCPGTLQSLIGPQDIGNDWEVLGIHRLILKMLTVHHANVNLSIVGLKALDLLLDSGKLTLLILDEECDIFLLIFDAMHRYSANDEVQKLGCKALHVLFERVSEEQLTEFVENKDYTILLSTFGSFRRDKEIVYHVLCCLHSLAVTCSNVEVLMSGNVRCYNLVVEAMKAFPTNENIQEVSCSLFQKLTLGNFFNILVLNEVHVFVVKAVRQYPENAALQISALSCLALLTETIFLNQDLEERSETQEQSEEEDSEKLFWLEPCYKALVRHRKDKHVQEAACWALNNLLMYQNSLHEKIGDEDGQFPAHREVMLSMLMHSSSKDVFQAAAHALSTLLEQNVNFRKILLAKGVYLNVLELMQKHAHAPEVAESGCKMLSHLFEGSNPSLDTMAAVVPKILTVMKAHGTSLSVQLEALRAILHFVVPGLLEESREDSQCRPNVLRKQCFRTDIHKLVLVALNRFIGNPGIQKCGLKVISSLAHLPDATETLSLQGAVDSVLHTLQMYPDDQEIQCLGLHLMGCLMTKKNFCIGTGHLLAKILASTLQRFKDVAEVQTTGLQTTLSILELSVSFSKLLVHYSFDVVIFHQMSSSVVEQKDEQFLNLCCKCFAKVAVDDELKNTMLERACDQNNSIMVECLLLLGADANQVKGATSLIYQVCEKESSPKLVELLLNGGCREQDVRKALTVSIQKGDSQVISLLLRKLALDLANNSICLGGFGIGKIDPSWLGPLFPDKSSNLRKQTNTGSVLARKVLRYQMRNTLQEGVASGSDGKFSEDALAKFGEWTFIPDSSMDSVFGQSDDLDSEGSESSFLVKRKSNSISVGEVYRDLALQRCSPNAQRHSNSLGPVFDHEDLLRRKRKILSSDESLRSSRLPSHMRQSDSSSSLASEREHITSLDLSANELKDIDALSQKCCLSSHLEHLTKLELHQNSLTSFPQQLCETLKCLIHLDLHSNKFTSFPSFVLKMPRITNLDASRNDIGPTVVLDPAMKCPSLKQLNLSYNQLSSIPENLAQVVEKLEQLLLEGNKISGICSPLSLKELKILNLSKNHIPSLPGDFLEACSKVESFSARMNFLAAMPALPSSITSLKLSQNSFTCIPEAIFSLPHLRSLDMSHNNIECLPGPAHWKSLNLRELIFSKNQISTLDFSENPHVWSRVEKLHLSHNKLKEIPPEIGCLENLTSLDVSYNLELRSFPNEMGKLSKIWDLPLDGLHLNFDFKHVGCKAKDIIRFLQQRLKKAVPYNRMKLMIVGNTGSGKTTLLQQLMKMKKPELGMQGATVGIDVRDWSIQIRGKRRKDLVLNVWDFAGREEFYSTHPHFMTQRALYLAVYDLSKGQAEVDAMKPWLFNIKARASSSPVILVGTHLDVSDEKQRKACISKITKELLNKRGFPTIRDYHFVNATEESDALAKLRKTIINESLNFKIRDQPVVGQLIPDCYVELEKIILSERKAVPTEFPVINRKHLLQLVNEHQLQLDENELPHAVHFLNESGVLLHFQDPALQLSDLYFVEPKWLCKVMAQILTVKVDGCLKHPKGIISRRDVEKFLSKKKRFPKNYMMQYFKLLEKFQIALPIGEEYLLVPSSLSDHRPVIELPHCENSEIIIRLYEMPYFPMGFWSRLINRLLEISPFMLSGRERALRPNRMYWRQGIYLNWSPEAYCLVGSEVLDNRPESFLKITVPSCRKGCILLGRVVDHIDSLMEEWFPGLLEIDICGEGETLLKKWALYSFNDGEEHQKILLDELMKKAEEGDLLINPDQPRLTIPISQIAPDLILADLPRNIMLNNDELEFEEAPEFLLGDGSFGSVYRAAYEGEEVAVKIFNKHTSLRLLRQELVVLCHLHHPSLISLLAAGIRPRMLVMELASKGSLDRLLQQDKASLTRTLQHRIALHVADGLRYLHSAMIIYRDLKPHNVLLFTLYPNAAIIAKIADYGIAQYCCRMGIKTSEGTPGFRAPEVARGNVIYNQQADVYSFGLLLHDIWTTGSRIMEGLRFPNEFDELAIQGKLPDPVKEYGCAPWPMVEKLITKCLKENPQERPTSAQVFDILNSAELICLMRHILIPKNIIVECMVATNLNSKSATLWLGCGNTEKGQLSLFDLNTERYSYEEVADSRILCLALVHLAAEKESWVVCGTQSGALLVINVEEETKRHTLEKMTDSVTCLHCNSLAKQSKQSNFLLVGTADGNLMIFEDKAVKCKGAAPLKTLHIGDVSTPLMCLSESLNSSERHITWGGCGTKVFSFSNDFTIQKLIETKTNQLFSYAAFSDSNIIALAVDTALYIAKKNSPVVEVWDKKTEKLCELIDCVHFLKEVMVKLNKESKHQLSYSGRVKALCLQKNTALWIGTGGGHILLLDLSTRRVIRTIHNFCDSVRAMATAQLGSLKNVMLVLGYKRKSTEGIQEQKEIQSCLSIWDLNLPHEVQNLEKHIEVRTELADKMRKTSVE
5-hydroxytryptamine receptor 2B, sequence (P41595 whole entry): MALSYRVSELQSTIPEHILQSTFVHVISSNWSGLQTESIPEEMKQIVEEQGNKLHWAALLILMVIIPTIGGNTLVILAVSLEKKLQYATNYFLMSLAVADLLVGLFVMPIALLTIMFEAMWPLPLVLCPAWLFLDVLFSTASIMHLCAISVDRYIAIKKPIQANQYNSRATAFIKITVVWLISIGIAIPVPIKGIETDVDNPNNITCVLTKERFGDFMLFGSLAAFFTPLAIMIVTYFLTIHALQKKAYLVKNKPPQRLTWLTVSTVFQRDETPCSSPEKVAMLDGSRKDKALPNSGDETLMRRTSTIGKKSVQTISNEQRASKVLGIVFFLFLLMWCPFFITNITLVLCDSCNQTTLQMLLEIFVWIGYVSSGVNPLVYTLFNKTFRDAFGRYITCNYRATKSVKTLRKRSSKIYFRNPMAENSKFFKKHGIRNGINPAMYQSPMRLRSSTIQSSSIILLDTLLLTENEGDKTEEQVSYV

For `C[C@@H]1CN(c2cc(-c3n[nH]c4ccc(OC5(C)CC5)cc34)ncn2)C[C@H](C)O1` [MLi-2], the IC50 [1] was 428 nM, the IC50 [2] was 1200 nM and the inhibition [3] was “Dose-Dependent Effect”. The inhibition [4] was “Active”, the “Drug uptake(free)” value [5] was “Dose-Dependent Effect” and the Activity (Mus musculus [6]) was “Active”. For the same compound, the Activity (Mus musculus [7]) was “Active”, the Activity (Mus musculus [8]) was 1105 ng/g and the Activity (Mus musculus [9]) was 7521 ng/g.
